In the library only some 3.1% were active in any assay of this set; here they are far more common.
hERG protect: hERG rescue from dofetilide block, primary screen, cell-based, CHO-hERG, FluxOR thallium flux, dofetilide IC70; dofetilide IC70 present; activation (rescue from dofetilide block), less the hit threshold, % at 10 µM; actives 0.51% (n = 310,000); AID 1511, 2009;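 active means activation above the mean of controls blocked by dofetilide plus 5 SD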;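 further: thallium influx through hERG after potassium depolarization seen as dye fluorescence rise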
KCNQ1 act: potentiators or activators of KCNQ1 channel, primary screen, cell-based, thallium flux, high-throughput. B-score at 10 µM. Potassium voltage-gated channel subfamily KQT member 1 (Homo sapiens), P51787. AID 2648, 2010. actives 0.35% (n = 310,000). CHO-K1 KCNQ1, thallium flux FluxOR fluorescence; stronger effect = higher value;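 active means fluorescence ratio B-score, a plate-corrected score, at least three library SD, with initial intensity B-score within 5 SD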
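Doses: Single concentration per compound, DMSO matched to controls | Test system: KCNQ1-transfected CHO-K1 cells | Timing: 90 min dye loading and 20 min compound exposure, both at room temperature | Measured by: Kinetic FluxOR thallium fluorescence, 10-s 1-Hz baseline, 110-s post-stimulus read | Medium: Assay buffer with matched DMSO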
KCNK9 block: KCNK9 potassium channel inhibitors, primary screen, HEK293 cells, thallium flux; Potassium channel subfamily K member 9 (Homo sapiens), Q9NPC2; B-score at 10 µM; FluxOR thallium flux fluorescence; stronger effect = lower value; actives 1.2% (n = 310,000); AID 488922, 2010;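 active means ratio B-score over 3 SD below the library mean, with starting fluorescence within 5 SD of its mean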;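 further: negative B-score means less thallium flux so channel inhibition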
Target sequence (Q9NPC2 whole entry, looked up): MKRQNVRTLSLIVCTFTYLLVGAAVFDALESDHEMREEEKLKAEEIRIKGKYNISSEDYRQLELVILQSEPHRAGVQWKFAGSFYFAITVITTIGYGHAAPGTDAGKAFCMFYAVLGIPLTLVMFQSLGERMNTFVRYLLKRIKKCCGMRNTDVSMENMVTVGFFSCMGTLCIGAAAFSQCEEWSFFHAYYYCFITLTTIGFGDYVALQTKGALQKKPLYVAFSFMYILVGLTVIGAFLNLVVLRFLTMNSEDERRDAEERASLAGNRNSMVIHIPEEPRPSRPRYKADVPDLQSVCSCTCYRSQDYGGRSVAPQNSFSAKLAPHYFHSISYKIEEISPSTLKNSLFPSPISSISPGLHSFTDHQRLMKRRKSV
KCNK3 inh: human KCNK3 channel inhibitors, primary screen, CHO cells, FluxOR thallium flux, B-score; FluxOR fluorescence; stronger effect = lower value; actives 0.84% (n = 340,000); B-score at 10 µM;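 active means B-score under library mean minus 4 SD, starting fluorescence ratio at most library mean plus 5 SD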;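 further: more negative B-score means stronger inhibition of thallium flux through KCNK3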
KCNQ1 block: inhibitors of human KCNQ1 channel, primary screen, cell-based, thallium flux, high-throughput; B-score at 10 µM; actives 1.3% (n = 310,000); Potassium voltage-gated channel subfamily KQT member 1 (Homo sapiens), P51787; CHO-K1 KCNQ1, FluxOR thallium flux fluorescence; stronger effect = higher value;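 active means compounds whose thallium flux B-score, printed positive for inhibition, exceeds three library SD while starting fluorescence stays within three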;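 further: channel opened by potassium depolarization with thallium stimulus after 20 min compound exposure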
KCNK9 block conf: KCNK9 potassium channel inhibitors, confirmation, HEK293 cells, thallium flux, duplicate; shares compounds with KCNK9 block; actives 43% (n = 4,900); FluxOR thallium flux fluorescence; inhibition, % at 10 µM;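 active means thallium signal inhibited by more than 5 SD of the compound-free buffer control wells, on both duplicate plates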;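 further: 0% = assay buffer control wells without compound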
Kir2-1 spec: mouse Kir2.1 channel inhibition, confirmation, selectivity assay for KCNK9 modulator project, cell-based, HEK293, thallium flux; shares compounds with KCNK9 block; Kir2.1 cells, FluxOR thallium flux fluorescence; inhibition, % at 10 µM; actives 4% (n = 4,900); AID 492993, 2010;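 active means thallium signal drop more than 5 SD beyond the mean of the no-compound control wells, seen in both duplicate plates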;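 further: signal is fluorescence rise after thallium addition divided by baseline fluorescence; plate controls were assay buffer only for no effect and full block by chlorpromazine control for full effect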
KCNK9 uninduced: thallium flux in non-induced HEK293 cells, confirmation, counter-screen for KCNK9 inhibitor project, cell-based, second counter screen, non-induced KCNK9-HEK293 | shares compounds with KCNK9 block | FluxOR thallium flux | inhibition, % at 10 µM | actives 40% (n = 4,900);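 active means thallium signal drop beyond 5 SD of the untreated control mean, on both duplicate plates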;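 further: plate controls were buffer only IC0 wells for no effect and SID17386958 at its maximal inhibitory level for full effect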
KCNK3 inh conf: retest of human KCNK3 channel inhibitors, confirmation, CHO cells, FluxOR thallium flux, triplicate; ratio percent of control, % at 10 µM; actives 99% (n = 2,400); AID 651638, 2012; FluxOR fluorescence; 0% buffer, 100% carvedilol maximal block; shares compounds with KCNK3 inh;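 active means ratio percent of control, averaged over triplicates, above buffer control mean plus 5 SD, cut at about 64% in these data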;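 further: ratio is the fluorescence rise from min to max over baseline after thallium stimulus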
KCNK3 noninduced: thallium flux inhibition in non-induced cells, primary screen, counter-screen for KCNK3 inhibitor project, cell-based, non-induced KCNK3 line, FluxOR thallium, triplicate; actives 40% (n = 2,400); non-induced KCNK3 parental cells; stronger effect = lower value; shares compounds with KCNK3 inh; thallium flux ratio (lower = more inhibition) at 10 µM;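 active means thallium flux ratio, averaged over three wells, more than 5 SD below the buffer control mean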;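 further: host cells are CHO cells without KCNK3 induction; ratio is peak minus trough fluorescence over baseline then normalized to buffer controls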
Active calls of the source: *; i = inactive; nt = no result shown.

SMILES	hERG protect	KCNQ1 act	KCNK9 block	KCNK3 inh	KCNQ1 block	KCNK9 block conf	Kir2-1 spec	KCNK9 uninduced	KCNK3 inh conf	KCNK3 noninduced
CCCSc1nsc(NC(=O)C(c2ccccc2)c2ccccc2)n1	-6	i	-8.8*	-9*	6*	55%*	i	42%*	132*	0.12*
COc1ccc(-c2cccc(NC(=O)c3cccs3)c2)nn1	-16	i	-9.1*	-10*	i	35%*	i	i	96*	i
COc1ccc(CN2CCN(C(c3ccc(F)cc3)c3ccc(F)cc3)CC2)c(OC)c1OC	-27	i	i	i	i	i	i	i	nt	nt
Nc1sc(-c2ccccc2)cc1C(=O)N/N=C/c1ccc(Cl)cc1	-9	i	-14*	i	i	52%*	i	38%*	123*	i
CCOc1ccc(N(CC(=O)NC(C)(C)C)C(=O)CCC(=O)Nc2nccs2)cc1	-6	i	i	i	i	nt	nt	nt	nt	nt
O=C(Nc1cccc(-c2nnc(-c3ccccc3)o2)c1)C1CCCCC1	-5	i	-8.8*	-11*	i	34%*	i	30%*	96*	i
Cc1ccc(C(=O)Nc2nnc(NC(=S)Nc3ccccc3)s2)cc1	-12	i	i	i	i	i	i	i	nt	nt
O=C(c1cccc(S(=O)(=O)N2CCc3ccccc3C2)c1)N1CCN(c2ccccc2)CC1	-6	i	i	i	i	nt	nt	nt	nt	nt
Cc1ccc(S(=O)(=O)N(C)C)cc1NC(=O)c1cc(C(C)(C)C)nn1Cc1ccccc1	-5	i	-16*	-12*	i	40%*	i	33%*	128*	0.14*
Cc1ccc(C(=O)c2c3ccc([N+](=O)[O-])cc3[n+]([O-])n2CCCN)cc1	-7	i	i	i	i	nt	nt	nt	nt	nt
Cn1c(=O)c2c(nc(CN3CCN(C(c4ccccc4)c4ccccc4)CC3)n2CC(N)=O)n(C)c1=O	-7	i	i	i	i	nt	nt	nt	nt	nt
Nn1c(SCC(=O)Nc2ccc(Oc3ccccc3)cc2)nnc1C1CC1	-8	i	i	i	i	i	i	i	nt	nt
CC1(CCC(=O)N2CCCC(Nc3ccc(F)cc3)C2)CC1 (stereo unspecified)	-11	i	i	i	i	i	i	i	nt	nt
C=CCOc1ccc(CN(C)Cc2nc3cc(C(F)(F)F)ccc3c(=O)[nH]2)cc1	-16	i	i	i	i	i	i	i	nt	nt
Cc1[nH][nH]c(=O)c1C(c1c(C)[nH][nH]c1=O)c1cn(Cc2ccccc2Cl)c2ccccc12	-14	i	i	i	i	i	i	i	nt	nt
COc1cccc(NC(=S)N(CCc2c(C)[nH]c3ccc(C)cc23)Cc2cccs2)c1	-3	i	-14*	-11*	i	42%*	i	43%*	90*	0.14*
O=C(/C(N=Nc1cccc(C(F)(F)F)c1)=C(/O)c1cccs1)C(F)(F)F	-15	i	-8.8*	i	10*	i	i	i	67*	i
O=C(COc1ccc2c(c1)CCC2)N1CCN(c2ccccc2F)CC1	-6	i	i	i	i	i	i	i	nt	nt
CSCC[C@H](N)C(=O)N1CCC(C(=O)N[C@H](C)C(=O)Nc2ccc(C(C)C)cc2)CC1	-5	i	i	i	i	nt	nt	nt	nt	nt
Cc1cc(C)cc(C(=O)N(CCc2ccccc2)C2CC3CCC(C2)N3C)c1 (stereo unspecified)	-4	i	i	i	i	i	i	i	nt	nt
Fc1ccc(N2CCN(C(c3cccs3)c3nnnn3CCc3ccccc3)CC2)cc1 (stereo unspecified)	-5	i	-13*	-12*	i	68%*	i	32%*	126*	0.15*
CCCCOc1ccc(C(=O)Nc2cccc(-n3cnnn3)c2)cc1OC	-8	i	i	i	i	nt	nt	nt	nt	nt
CC(C)Cc1ccc(/C=C/C(=O)N2CCCCC2)cc1	-9	i	-9.8*	-13*	i	74%*	i	39%*	114*	i
O=C(NCCn1cc(SCc2ccc(F)cc2)c2ccccc21)c1c(F)cccc1F	-9	i	-14*	-9.9*	i	60%*	i	31%*	94*	i
Cc1ccc(CN2CCCN(Cc3cc(C)ccc3C)S2(=O)=O)cc1	-8	i	-16*	-9.8*	i	62%*	i	37%*	0	i
SMILES	hERG protect	KCNQ1 act	KCNK9 block	KCNK3 inh	KCNQ1 block	KCNK9 block conf	Kir2-1 spec	KCNK9 uninduced	KCNK3 inh conf	KCNK3 noninduced
O=C(Oc1ccc(C(=S)N2CCOCC2)cc1Br)c1cc(Cl)ccc1Cl	-8	i	-14*	-9.4*	i	48%*	i	35%*	99*	i
COc1ccc(-c2noc(CN(C)C(=O)c3ccc4c(c3)OCO4)n2)cc1OC	-4	i	i	i	i	nt	nt	nt	nt	nt
COc1ccc(NC(=O)c2sccc2SCc2cccc(C(F)(F)F)c2)cc1	-5	i	-16*	-9.1*	i	54%*	34%*	40%*	118*	i
Cc1ccc(O)c(-c2cc(C(=O)NCc3ccncc3)[nH]n2)c1	-4	i	-11*	-9.2*	i	55%*	i	30%*	107*	i
C(#Cc1ccccc1)CN1CCN(c2ccccn2)CC1	-5	i	i	i	i	i	i	i	nt	nt
COc1ccc(NC(=O)CNc2cccc(S(=O)(=O)N3CCCCCC3)c2)c([N+](=O)[O-])c1	nt	nt	nt	i	nt	nt	nt	nt	nt	nt
COc1ccc(OC)c(-c2csc(NC(=O)Cc3ccccc3OC)n2)c1	-3	i	-16*	-13*	i	i	i	40%*	89*	i

High-throughput results from PubChem.
